Consider one compound from ChEMBL document CHEMBL4024789, “Neutral Porphyrin Derivative Exerts Anticancer Activity by Targeting Cellular Topoisomerase I (Top1) and Promotes Apoptotic Cell Death without Stabilizing Top1-DNA Cleavage Complexes” (J Med Chem, 2018).

The target in test [1] is T1, DNA topoisomerase 1 (Homo sapiens) (UniProt P11387).
T1 sequence (whole entry): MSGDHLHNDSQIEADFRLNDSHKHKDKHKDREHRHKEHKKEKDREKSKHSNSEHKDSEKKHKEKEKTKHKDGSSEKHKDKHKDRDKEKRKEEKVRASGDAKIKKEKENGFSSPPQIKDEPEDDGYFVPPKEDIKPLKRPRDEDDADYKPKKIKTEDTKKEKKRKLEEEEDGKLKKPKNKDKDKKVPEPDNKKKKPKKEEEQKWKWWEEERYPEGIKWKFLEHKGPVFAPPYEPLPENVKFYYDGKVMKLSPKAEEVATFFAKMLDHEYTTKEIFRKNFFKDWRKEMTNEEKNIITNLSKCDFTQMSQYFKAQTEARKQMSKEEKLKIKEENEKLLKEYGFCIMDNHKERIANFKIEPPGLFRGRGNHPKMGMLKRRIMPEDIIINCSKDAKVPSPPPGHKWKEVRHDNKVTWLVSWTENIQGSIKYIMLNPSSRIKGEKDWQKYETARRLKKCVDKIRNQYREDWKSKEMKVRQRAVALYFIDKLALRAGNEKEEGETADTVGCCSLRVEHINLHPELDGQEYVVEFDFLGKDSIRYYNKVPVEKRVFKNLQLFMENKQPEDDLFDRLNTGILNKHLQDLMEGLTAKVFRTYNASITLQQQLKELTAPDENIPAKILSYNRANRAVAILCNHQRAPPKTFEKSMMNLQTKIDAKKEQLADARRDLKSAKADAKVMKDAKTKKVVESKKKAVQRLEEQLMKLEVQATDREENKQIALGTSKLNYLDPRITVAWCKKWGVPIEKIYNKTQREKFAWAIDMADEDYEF
The test can be described thus: Inhibition of recombinant human topoisomerase1-[32P]-labeled 25-mer duplex oligonucleotide cleavage complex formation at 10 to 50 uM after 30 mins using topoisomerase1 expressed in baculovirus infected sf9 cells by […].

Test [2] concerns Bacteria. Description: Induction of relaxed pBluescript SK(+) DNA intercalation (unknown origin) assessed as negative supercoiling at 50 to 300 uM after 15 mins by agarose gel electrophoresis method. The gist of the method:
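Top1 unwinding assay: relaxed DNA made by reacting excess Top1 with supercoiled pBS (SK+) plasmid (50 fmol), then incubated with compound at 50, 100 or 300 μM; m-AMSA and etoposide as reference intercalator/non-intercalator. Topoisomers resolved on agarose gel.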

Test [3] addresses T1, DNA topoisomerase 1 (Homo sapiens). Description: Inhibition of recombinant human topoisomerase-1 expressed in baculovirus infected sf9 cells at 1 uM using supercoiled pBS SK(+) DNA as substrate after 15 mins by ethidium bromide staining based agarose gel electrophoresis method relative to control. The gist of the method:
(§1)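 Relaxation assay: 90 fmol supercoiled pBS (SK+) DNA with 30 fmol recombinant Top1 (Sf-9/baculovirus). Compound either preincubated with Top1 for 5 min before DNA addition, or added simultaneously with DNA; then 37 °C for 15 min. Vehicle 2% DMSO. Read on 1% agarose gel. EC50 from mean ± SD of three experiments.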

Test [4] deals with MCF7. Description: Induction of ROS accumulation in human MCF7 cells at 10 uM by CM-H2DCFDA dye based spectrofluorometric method. It is filed as functional, cell-based. The settings on record: TDE = time-dependent effect. The gist of the method:
(§2)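 MCF7 cells treated with 10 μM for the indicated times, with 0.2% DMSO as vehicle control, or pretreated with NAC (10 mM) for 30 min. ROS read as DCF fluorescence from CM-H2DCFDA. Mean ± SD of three independent experiments.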

The target in test [5] is T1, DNA topoisomerase 1 (Homo sapiens). Description: Inhibition of CPT-induced recombinant human EGFP-tagged topoisomerase-1- DNA cleavage complex formation assessed as restoration of Top1 mobility at 20 uM after 10 mins by FRAP assay. Details: scale not given: the % may be the effect or the level left. The gist of the method: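 FRAP in living MCF7 cells transiently expressing EGFP-human Top1, 37 °C chamber. Treatment was CPT 5 μM or compound 20 μM for 10 min, or CPT for 10 min then compound for 10 min. A subnuclear spot was bleached for 30 ms at 488 nm; curves normalized to the prebleach signal.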

For test [6], the system named is MCF7. Description: Induction of DNA strand breaks in human MCF7 cells at 20 uM after 12 hrs in presence of ROS inhibitor NAC by alkaline comet assay relative to control. The test is classed as functional, cell-based. The gist of the method:
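MCF7 cells treated 12 h, with or without 30 min pretreatment with NAC (10 mM). Strand breaks measured by alkaline comet assay; mean comet tail calculated for 20–25 cells (average ± SEM).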

Test [7] concerns MCF7. Description: Induction of PARP cleavage in human MCF7 cells at 10 uM up to 12 hrs by Western blot method. The test is classed as functional, cell-based. The gist of the method: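 MCF7 cells treated with 10 μM for the indicated times. Full-length and cleaved PARP1 detected by Western blot of whole-cell extracts using rabbit polyclonal PARP1 antibody.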
In general terms: Immunoblotting shows a protein as a band on a membrane.

For test [8], the system named is HeLa. Description: Cytotoxicity against human HeLa cells assessed as reduction in cell viability by MTT assay. It is filed as functional, cell-based. The gist of the method:
(§3)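 Survival of each cell line measured across a range of compound concentrations. Percent inhibition of viability at each concentration calculated against untreated control and IC50 estimated. MEFs were TDP1+/+ and TDP1–/– primary cells. Mean ± SD of at least three experiments in duplicate.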
(Formazan colour is commonly taken as a measure of viable cells.)

Test [9] addresses T2, DNA topoisomerase 1 (Homo sapiens, UniProt P11387).
T2 sequence (P11387 whole entry): T1 sequence (whole entry)
The test can be described thus: Inhibition of recombinant human topoisomerase-1 expressed in baculovirus infected sf9 cells using supercoiled pBS SK(+) DNA as substrate after 15 mins by ethidium bromide staining based agarose gel electrophoresis method. The gist of the method:
as §1

Test [10] deals with MCF7. Description: Induction of ROS accumulation in human MCF7 cells at 10 uM up to 24 hrs in presence of ROS inhibitor NAC by CM-H2DCFDA dye based spectrofluorometric method. It is filed as functional, cell-based. The gist of the method: as §2
Test [11] has as its system MCF7. The test can be described thus: Cytotoxicity against human MCF7 cells assessed as reduction in cell viability by MTT assay. The test is classed as functional, cell-based. The gist of the method: as §3
For test [12], the system named is MCF7. The test can be described thus: Induction of ROS accumulation in human MCF7 cells at 10 uM up to 24 hrs by CM-H2DCFDA dye based spectrofluorometric method relative to control. It is filed as functional. The gist of the method: as §2
For test [13], the system named is MEF. Description: Cytotoxicity against TDP1+/+ MEF assessed as reduction in cell viability by MTT assay. It is filed as cell-based. Conditions: Mus musculus. The gist of the method: as §3
The target of test [14] is T1, DNA topoisomerase 1 (Homo sapiens). Description: Induction of proteasome-mediated topoisomerase-1 degradation in human MCF7 cells at 10 uM up to 12 hrs in presence of proteasome inhibitor MG132 by Western blot method. It is filed as cell-based. The gist of the method: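 Whole-cell extracts of MCF7 cells treated with 10 μM for the indicated times, or preincubated with MG132 (100 nM) for 4 h before 12 h compound exposure. Top1 detected by Western blot with mouse monoclonal anti-Top1 (C21).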

Activity calls are given as the source filed them. The rule behind the calls is not given here.

The inhibition is the drop in the measured response relative to a control, in per cent. The term IC50 denotes the midpoint of a concentration-inhibition curve. One may read the EC50 as the concentration at which the effect is half-maximal.

Turning to `CN(C)c1ccc(-c2c3nc(c(-c4ccc(N(C)C)cc4)c4ccc([nH]4)c(-c4ccc(C(=O)O)cc4)c4nc(c(-c5ccc(C(=O)O)cc5)c5ccc2[nH]5)C=C4)C=C3)cc1`, the inhibition result in test [1] is “Active”. Further, the outcome in test [2], in test [6], in [10] and in [14] was inactive. In addition, the inhibition in test [3] was in the range of 35 to 40%. For the same compound, the Activity result was “Tde” in test [4] and 12 to 15% in [5]. In addition, in test [7], the result was Active. Further, the IC50 in test [8] was 4130 nM; in [11] it was 2170 nM; in test [13], greater than 10000 nM. In test [9], the EC50 turned out to be 1470 nM. Further, in test [12], the “fold change (FC)” value is on record as 3 - 5.
